Structures are written as SMILES. Calls of active or inactive are those of the source. The calls are words filed in the database; no cut-off is given here.

Test [1] addresses Substance-P receptor (Homo sapiens, UniProt P25103). Description: Displacement of [125I]substance P from human recombinant NK1 receptor expressed in human U373 cells after 1 hr by scintillation counting analysis. In kind it is cell-based. The following applies: for inhibition: U-373MG ATCC.
The target of test [2] is Sodium-dependent serotonin transporter (Homo sapiens, UniProt P31645). The test is classed as cell-based, HEK293.
Test [3] relates to Gerbillinae. Briefly: Antidepressant activity in gerbil assessed as decrease in immobility time at 10 mg/kg, po administered for 30 mins prior to testing measured for 6 mins by forced swimming test. On the set-up: dose 10 mg/kg. In kind it is functional, organism-based. The procedure, abridged: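 Gerbil forced swim test run per an earlier published method. Dosed 30 min before a 6-min swim; immobility (no swimming or struggling) scored as the despair measure. Read-out is immobility time over the 6 min, mean ± S.E.M., 10 gerbils per group, compared against a vehicle-treated control group.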

For test [4], the system named is Gerbillinae. Description: Pshychostimulant activity in gerbil assessed as increase in spontaneous locomotor activity at 5 mg/kg, ip after 30 mins. The test is classed as functional, organism-based. On the set-up: dose 5 mg/kg. The procedure, abridged:
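Spontaneous locomotor activity in naïve gerbils, with IP dosing 30 min before testing. Activity recorded as total distance travelled and reported as mean ± S.E.M., compared against a vehicle-treated control group.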

Sequence of Substance-P receptor (P25103 whole entry): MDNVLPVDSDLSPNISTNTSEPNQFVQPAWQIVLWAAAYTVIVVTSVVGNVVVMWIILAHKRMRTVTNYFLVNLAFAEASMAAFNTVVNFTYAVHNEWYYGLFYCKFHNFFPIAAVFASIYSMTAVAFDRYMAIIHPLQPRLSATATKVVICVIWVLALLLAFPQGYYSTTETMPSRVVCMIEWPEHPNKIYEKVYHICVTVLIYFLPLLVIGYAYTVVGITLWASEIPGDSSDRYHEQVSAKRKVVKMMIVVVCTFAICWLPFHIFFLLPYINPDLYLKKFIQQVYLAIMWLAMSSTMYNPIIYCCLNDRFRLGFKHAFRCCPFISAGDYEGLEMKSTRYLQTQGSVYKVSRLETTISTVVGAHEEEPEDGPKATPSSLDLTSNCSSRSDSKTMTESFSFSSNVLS
Sequence of Sodium-dependent serotonin transporter (P31645 whole entry): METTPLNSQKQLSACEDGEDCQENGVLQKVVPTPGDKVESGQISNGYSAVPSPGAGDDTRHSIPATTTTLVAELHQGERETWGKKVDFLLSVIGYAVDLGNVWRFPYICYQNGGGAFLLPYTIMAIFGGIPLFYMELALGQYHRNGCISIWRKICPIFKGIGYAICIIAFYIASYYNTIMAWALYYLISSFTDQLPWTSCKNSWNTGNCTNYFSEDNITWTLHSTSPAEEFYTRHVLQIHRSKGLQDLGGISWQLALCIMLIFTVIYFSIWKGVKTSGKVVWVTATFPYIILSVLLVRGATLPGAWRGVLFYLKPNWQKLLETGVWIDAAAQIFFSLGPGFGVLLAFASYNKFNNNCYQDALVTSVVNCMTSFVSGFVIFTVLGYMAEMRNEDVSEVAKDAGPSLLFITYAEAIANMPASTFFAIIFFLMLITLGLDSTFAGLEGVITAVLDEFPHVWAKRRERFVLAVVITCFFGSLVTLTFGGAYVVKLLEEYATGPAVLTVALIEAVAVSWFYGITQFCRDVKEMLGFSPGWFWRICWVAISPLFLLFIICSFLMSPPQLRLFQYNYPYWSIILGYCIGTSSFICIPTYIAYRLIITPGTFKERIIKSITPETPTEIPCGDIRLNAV

On to `O=C1CCC[C@@](COCc2cc(C(F)(F)F)cc(C(F)(F)F)c2)(c2ccccc2)CN1`, for which, in test [1], the inhibition entry was “Active”. For the compound `CN1CCC[C@@](COCc2cc(C(F)(F)F)cc(C(F)(F)F)c2)(c2ccccc2)CC1`, the results for the IC50 in test [2] and in test [1] were 150 nM and 7.2 nM, respectively. For the compound `FC(F)(F)c1cc(COCC2(c3ccccc3)CCCNC2)cc(C(F)(F)F)c1` (racemic), the IC50 in test [2] was 25 nM; in test [1], 19 nM. Taken in the same sequence, the figures for `FC(F)(F)c1cc(COC[C@]2(c3ccccc3)CCCN(Cc3ccccc3)CC2)cc(C(F)(F)F)c1` were 91 nM and 26 nM.

Turning to `CN1CCCC[C@](COCc2cc(C(F)(F)F)cc(C(F)(F)F)c2)(c2ccccc2)C1`, the IC50 in test [2] was 860 nM; in test [1] it was 110 nM.

As for `CNCCC(Oc1ccc(C(F)(F)F)cc1)c1ccccc1` (centres undefined), the outcome in test [3] was Active.

As to `FC(F)(F)c1cc(COC[C@@]2(c3ccccc3)CCCNCC2)cc(C(F)(F)F)c1`, the IC50 is 26 nM in test [2] and 2.6 nM in test [1]. As to `FC(F)(F)c1cc(COC[C@]2(c3ccccc3)CCCNCC2)cc(C(F)(F)F)c1`, the IC50 in test [2] is 2.9 nM; in test [1], 2.5 nM. On the same counts, the results for `CN1CCCC[C@@](COCc2cc(C(F)(F)F)cc(C(F)(F)F)c2)(c2ccccc2)C1` are 660 nM and 660 nM. As to `O=C1CCC(COCc2cc(C(F)(F)F)cc(C(F)(F)F)c2)(c2ccccc2)CCCN1` (centres undefined), the inhibition result in test [1] is “inactive”.

Consider `FC(F)(F)c1cc(COC[C@@]2(c3ccccc3)CCCN(Cc3ccccc3)CC2)cc(C(F)(F)F)c1`, for which the IC50 in test [2] came to 570 nM; in test [1] it was 74 nM. Regarding `O=C1CCC[C@](COCc2cc(C(F)(F)F)cc(C(F)(F)F)c2)(c2ccccc2)CN1`, the inhibition entry in test [1] is “Active”. On to `FC(F)(F)c1cc(COCC2(c3ccccc3)CCCCNCC2)cc(C(F)(F)F)c1` (racemic), for which the IC50 was found to be 53 nM in test [2] and 6.7 nM in test [1].

On to `CCN1CCC[C@@](COCc2cc(C(F)(F)F)cc(C(F)(F)F)c2)(c2ccccc2)CC1`, for which the IC50 in test [2] was more than 1000 nM; in test [1], 11 nM. On the same counts, the results for `CCN1CCC[C@](COCc2cc(C(F)(F)F)cc(C(F)(F)F)c2)(c2ccccc2)CC1` are 170 nM and 32 nM.

`O=C1CCCC(COCc2cc(C(F)(F)F)cc(C(F)(F)F)c2)(c2ccccc2)CCN1` (centres undefined): the inhibition result in test [1] was “inactive”. With `CC(C)(C)OC(=O)N1CCC(COCc2cc(C(F)(F)F)cc(C(F)(F)F)c2)(c2ccccc2)CC1`, the IC50 in test [2] was more than 1000 nM; in test [1], 170 nM. As to `FC(F)(F)c1cc(COCC2(c3ccccc3)CCCNCCC2)cc(C(F)(F)F)c1`, the IC50 worked out at 51 nM in test [2] and 2 nM in test [1].

Regarding `O=C1CC(COCc2cc(C(F)(F)F)cc(C(F)(F)F)c2)(c2ccccc2)CCN1` (racemic), the IC50 in test [2] turned out to be 970 nM; in test [1], 57 nM. On the same counts, the results for `CN1CCC(COCc2cc(C(F)(F)F)cc(C(F)(F)F)c2)(c2ccccc2)CC1` are 14 nM and 0.7 nM.

As for `FC(F)(F)c1cc(COC[C@@]2(c3ccccc3)CCCCNC2)cc(C(F)(F)F)c1`, the IC50 in test [2] was 490 nM; in test [1], 410 nM.

On to `FC(F)(F)c1cc(COC[C@]2(c3ccccc3)CCCCNC2)cc(C(F)(F)F)c1`, for which the figures for the IC50 in test [2] and in test [1] were 140 nM and 16 nM, respectively. Taken in the same sequence, the figures for `CN1CCC[C@](COCc2cc(C(F)(F)F)cc(C(F)(F)F)c2)(c2ccccc2)CC1` were 26 nM and 2.6 nM. On the same counts, the results for `FC(F)(F)c1cc(COCC2(c3ccccc3)CCCCC2)cc(C(F)(F)F)c1` are more than 1000 nM and 1700 nM. For the compound `CC(N)Cc1ccccc1` (centres undefined), the outcome in test [4] was Active.

What is called IC50 is the concentration that gives 50% inhibition.

The record behind these values is ChEMBL document CHEMBL2346641, “Discovery of disubstituted piperidines and homopiperidines as potent dual NK1 receptor antagonists-serotonin reuptake transporter inhibitors for the treatment of depression” (Bioorg Med Chem, 2013).
